NR2E3 ag-1 = NR2E3 (human) agonism | Q9Y5X4 | GST-NR2E3/biotin-RetCOR TR-FRET, 1536-well | inhibition of corepressor binding, % at 4.78 µM | 320,000 tested, 0.12% active;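 active means percent inhibition above the cutoff of mean plus 3 SD of all tested compounds, set per screening campaign, cut at about 20% in these data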
Target sequence (Q9Y5X4 whole entry, looked up): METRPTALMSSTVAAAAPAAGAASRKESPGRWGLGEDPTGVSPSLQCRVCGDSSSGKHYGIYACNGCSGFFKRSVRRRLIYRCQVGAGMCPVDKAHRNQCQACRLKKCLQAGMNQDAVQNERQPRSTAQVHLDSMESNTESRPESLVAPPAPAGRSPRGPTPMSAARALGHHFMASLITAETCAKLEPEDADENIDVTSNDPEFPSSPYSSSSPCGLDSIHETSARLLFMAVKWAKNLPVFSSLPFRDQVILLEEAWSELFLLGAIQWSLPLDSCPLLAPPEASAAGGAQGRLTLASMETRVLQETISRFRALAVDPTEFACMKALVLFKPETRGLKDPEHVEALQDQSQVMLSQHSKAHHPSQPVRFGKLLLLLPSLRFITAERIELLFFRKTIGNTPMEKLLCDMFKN
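system = GST-tagged NR2E3 plus biotinylated RetCOR corepressor | input = 1.35 nM GST-NR2E3 | also added = 7 nM biotin-RetCOR | schedule = 5 h incubation at 4 °C | measured by = TR-FRET with europium anti-GST and streptavidin-D2, 340 nm excitation | read-out = percent loss of FRET ratio relative to control wells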
NR2E3 ag-2 = agonists of human NR2E3 nuclear receptor | 360,000 tested, 0.35% active | AID 602229 | inhibition of corepressor binding, % at 3.98 µM | CHO-S Gal4-NCOR/VP16-NR2E3 two-hybrid, luciferase;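 active means inhibition above the mean of all tested compounds plus 3 SD, cut at about 70% in these data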;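 further: higher means lower luciferase signal from less NR2E3 corepressor binding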
MT1-MMP act inh = MT1-MMP (human) activation inhibition; P50281; HT1080 RFP-PRO-GFP cells, GFP/RFP ratio fluorescence, overnight; percent of plate control window, DMSO zero; GFP/RFP ratio change, % at 20 µM; 360,000 tested, 0.061% active; AID 651647;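 active means GFP/RFP ratio change of at least 30% with cell ATP level not reduced by more than half and red fluorescence within 50% of control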
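system = RFP-PRO-GFP reporter HT1080 cells | dosing = 20 µM single dose, 1% DMSO | timing = overnight cell settling, then overnight compound exposure, 37 °C, 5% CO2 | read-out basis = GFP/RFP fluorescence ratio | controls = DMSO and RFP-L50D-GFP cell wells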
SKN-1 block = inhibitors of C. elegans SKN-1; C. elegans VP596 Pgst-4::GFP/RFP ratio, acrylamide-induced, 24 h; 360,000 tested, 0.49% active; inhibition, % at 21.8 µM;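 active means interference check ratio from 0.5 to 1.5 plus GFP to RFP signal ratio inhibition reaching or exceeding a fixed threshold, cut at about 30% in these data, passing the limit was not always enough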
PG9 binder = binds the HIV-1 gp120 antibody PG9; TR-FRET gp120-PG9 antibody binding; inhibition, % at 6.7 µM; 360,000 tested, 0.43% active; AID 624416; in the data active means inhibition above about 8.5%
NR1D1 modulator = modulates human Rev-erb alpha binding to DNA; activity, % at 10 µM; P20393; AID 1259318; 370,000 tested, 0.79% active; Rev-erbα–FITC-DNA binding, fluorescence polarization, 90 min;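 active means activity above about 14%, limit read from the data; passing the limit was not always enough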
NR2E3 ag confirm = confirmation of human NR2E3 agonists; shares compounds with NR2E3 ag-2; CHO-S mammalian two-hybrid NR2E3-NCOR, luciferase luminescence; inhibition, % at 3.98 µM; 2,300 tested, 51% active; AID 624378;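 active means average inhibition above a cutoff equal to the mean inhibition of all tested compounds plus one SD, cut at about 70% in these data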
GAL4-VP16 luc = GAL4-VP16 reporter inhibition in NR2E3 agonist counterscreen. shares compounds with NR2E3 ag-2. CHO-S GAL4-VP16 luciferase reporter, luminescence. inhibition, % at 3.98 µM. 2,300 tested, 29% active. AID 624379;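 active means mean inhibition above a cutoff equal to the average over all tested compounds plus one standard deviation, cut at about 70% in these data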;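 further: luciferase from a UAS reporter driven by GAL4-VP16 transactivation; higher means less reporter light so more repression of VP16 activity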
Each line names hits and unclear results; the compound was inactive in the other large screens (follow-up assays come after a bar, where shown). Sampled rows, rich in hits. Any-hit rate of the full collection: about 1.9%.

O=C1C(=O)N(c2nccs2)C(c2ccccc2)/C1=C(\O)c1ccc2c(c1)OCCO2 (stereo not given)	NR2E3 ag-2 76.0 (no result: PG9 binder, NR1D1 modulator) | NR2E3 ag confirm 82.0 | GAL4-VP16 luc inactive
O=C(CSc1nnc(-c2ccccn2)n1-c1ccccc1)c1ccc2c(c1)OCO2	none (no result: NR2E3 ag-1, NR2E3 ag-2, MT1-MMP act inh, SKN-1 block, PG9 binder)
CC(CCCC(C)(C)O)NC(=O)c1cc(COc2ccc3ncccc3c2)on1 (stereo not given)	none | NR2E3 ag confirm 88 | GAL4-VP16 luc 75
CCC(C)N(C(=O)Cn1c(=O)cnc2ccccc21)C1CCS(=O)(=O)C1 (stereo not given)	none
Cc1cc(C(=O)COc2cccnc2[N+](=O)[O-])c(C)n1Cc1cccs1	none | NR2E3 ag confirm 73.2 | GAL4-VP16 luc inactive
CCCOc1ccc(F)cc1-c1cc(C(=O)NCc2ccc(C(F)(F)F)cc2)[nH]n1	none (no result: NR2E3 ag-1, PG9 binder, NR1D1 modulator) | NR2E3 ag confirm inactive | GAL4-VP16 luc inactive
C#CCN1CC(N(C)CCO)CS1(=O)=O (stereo not given)	none (no result: NR2E3 ag-1, NR2E3 ag-2, MT1-MMP act inh, SKN-1 block, PG9 binder)
CN(C)c1ccc(/C=C/c2cc[n+]([O-])cc2)cc1	none (no result: NR2E3 ag-2, MT1-MMP act inh, SKN-1 block, PG9 binder, NR1D1 modulator)
Cc1cc(C(=O)OCC(=O)Nc2ccccc2)c(C)o1	none
COC(=O)c1cn(NC(=O)C2CCCO2)c(=O)c2ccccc12 (stereo not given)	none
O=C(/C=C/Nc1ccc(F)cc1)c1cccs1	none
Cc1ccc(NC(=O)CN2CCc3ccccc3C2)cc1F	none
CCN(c1ccc(NC(=O)COC(=O)c2cc3ccccc3oc2=O)cc1)C(C)C	none
O=C(C=P(c1ccccc1)(c1ccccc1)c1ccccc1)c1ccccc1-c1ccccc1C(=O)C=P(c1ccccc1)(c1ccccc1)c1ccccc1	NR2E3 ag-2 98.4 (no result: NR2E3 ag-1) | NR2E3 ag confirm 99.5 | GAL4-VP16 luc 87.4
COc1ccc(NC(=O)c2sc(=O)n(Cc3ccc(F)c(Cl)c3)c2C)cc1OC	none (no result: NR2E3 ag-1) | NR2E3 ag confirm 76 | GAL4-VP16 luc inactive
CCc1c(-c2ccc(F)cc2F)ncn1CCc1ccccc1OC	none (no result: NR2E3 ag-1, NR2E3 ag-2, MT1-MMP act inh, SKN-1 block)
COC(=O)C1=C(C)N(Cc2cccc(C(F)(F)F)c2)C(=NCc2ccc3c(c2)OCO3)NC1c1ccccc1C(F)(F)F (stereo not given)	none (no result: NR2E3 ag-1, NR2E3 ag-2, MT1-MMP act inh, SKN-1 block)
CCC1CCCCN1S(=O)(=O)c1ccc(NC(=O)c2ccncc2)cc1 (stereo not given)	NR2E3 ag-2 96 | NR2E3 ag confirm inactive | GAL4-VP16 luc inactive
Cc1cc(C(=O)COc2ccccc2C(N)=O)c(C)n1CC1CCCO1 (stereo not given)	none | NR2E3 ag confirm 90.1 | GAL4-VP16 luc inactive
O=C(Nc1ccc(Br)cc1)c1cccc(S(=O)(=O)Nc2cnc3ccccc3c2)c1	NR2E3 ag-2 84 | NR2E3 ag confirm 98 | GAL4-VP16 luc 86
Cc1cc(C(=O)COC(=O)c2ccc3c(c2)OCO3)c(C)n1Cc1cccs1	NR2E3 ag-2 90 | NR2E3 ag confirm 77 | GAL4-VP16 luc 75
COC(=O)C1CN(Cc2ccc(F)cc2)CCS(=O)(=O)N1Cc1ccccc1 (stereo not given)	none (no result: NR2E3 ag-1, NR2E3 ag-2, MT1-MMP act inh, SKN-1 block, PG9 binder)
Cn1nc(C(C)(C)C)cc1C(=O)NCc1cc(F)cc2c1OCOC2	NR2E3 ag-2 78 | NR2E3 ag confirm 95 | GAL4-VP16 luc 77
CCOCCOC(=O)c1[nH]c2c(c1C)C(=O)CC(c1cc(OC)c(OC)c(OC)c1)C2 (stereo not given)	none | NR2E3 ag confirm inactive | GAL4-VP16 luc inactive
O=C(Nc1cccc(OC(F)(F)F)c1)C1Cc2c(-c3ccc4c(c3)OCO4)ccnc2O1 (stereo not given)	NR2E3 ag-2 81 (no result: NR2E3 ag-1) | NR2E3 ag confirm 82 | GAL4-VP16 luc inactive
COc1ccc(-n2c(SCC(=O)Nc3ccccc3-c3ccccc3)nnc2-c2ccccc2)cc1	none (no result: NR2E3 ag-1, NR2E3 ag-2, MT1-MMP act inh, SKN-1 block, PG9 binder)
Cc1cc(C(=O)OCC(=O)Nc2ccc(F)cc2)c(C)o1	NR2E3 ag-2 73.7 | NR2E3 ag confirm inactive | GAL4-VP16 luc inactive
O=C(NCCc1ccccc1)c1ccc2c(c1)OCCCO2	NR2E3 ag-2 87 | NR2E3 ag confirm inactive | GAL4-VP16 luc inactive
CCCC/C=C1/C(c2ccccc2)N(Cc2ccc(OC)cc2OC)C2=NC(c3ccccc3)CC(=O)N21 (stereo not given)	none (no result: NR2E3 ag-1, NR2E3 ag-2, MT1-MMP act inh, SKN-1 block, PG9 binder)
C#CCN(Cc1cccc(F)c1)C(=O)c1nnc2c3ccccc3n(S(=O)(=O)c3ccc(C)cc3)c2n1	none (no result: NR2E3 ag-1, NR2E3 ag-2, MT1-MMP act inh, SKN-1 block)
CC(=O)[C@@]1(O)CCC2C3C[C@H](C)C4=CC(=O)C=CC4(C)[C@@]3(F)[C@@H](O)C[C@@]21C (stereo not given in full)	none (no result: NR2E3 ag-1, NR2E3 ag-2, MT1-MMP act inh, SKN-1 block, PG9 binder)
Cc1ccc(Nc2nc(CSc3n[nH]c(N)n3)cs2)cc1	none
C(=C\c1ccco1)/C1=NN(c2ccccc2)C(c2ccco2)C1 (stereo not given)	none (no result: PG9 binder, NR1D1 modulator)
O=S(=O)(Nc1cc(Cl)ccc1-n1cncn1)c1cc(Br)ccc1Br	NR2E3 ag-2 92 | NR2E3 ag confirm 99 | GAL4-VP16 luc 85
COc1ccc(NC(=O)C2Cc3c(-c4cccc(F)c4)ccnc3O2)cc1OC (stereo not given)	NR2E3 ag-2 73 (no result: NR2E3 ag-1) | NR2E3 ag confirm inactive | GAL4-VP16 luc inactive
COC(=O)C1=C(C)N(C)C(=NCc2ccccc2C(F)(F)F)NC1c1ccc(C(F)(F)F)cc1 (stereo not given)	none (no result: NR2E3 ag-1, NR2E3 ag-2, MT1-MMP act inh, SKN-1 block)
Cc1ccc(Cl)cc1N(CC(=O)Nc1cccc(N(C)S(C)(=O)=O)c1)S(C)(=O)=O	none
CC(=O)Nc1ccccc1OCC(=O)c1cc(C)n(Cc2cccs2)c1C	NR2E3 ag-2 90.2 | NR2E3 ag confirm 93.0 | GAL4-VP16 luc 72.5
COc1ccc(NC(=O)C2Cc3c(-c4ccc5c(c4)OCO5)ccnc3O2)cc1OC (stereo not given)	NR2E3 ag-2 84 (no result: NR2E3 ag-1) | NR2E3 ag confirm 91 | GAL4-VP16 luc 73
C=CCn1c(O)c(N=NC(=S)Nc2cccc(OC)c2)c2ccccc21	NR2E3 ag-2 77.0 | NR2E3 ag confirm inactive | GAL4-VP16 luc inactive
c1ccc(-c2nnc(-c3ccccn3)nc2NC2CCCCC2)cc1	none | NR2E3 ag confirm inactive | GAL4-VP16 luc inactive
O=[N+]([O-])c1ccc(SN2CCCCC2)c([N+](=O)[O-])c1	none (no result: NR2E3 ag-1, NR2E3 ag-2, MT1-MMP act inh, SKN-1 block)
CCOC(=O)c1cnc(SCC(=O)Nc2cc(OC)ccc2OC)nc1N	none | NR2E3 ag confirm inactive | GAL4-VP16 luc inactive
CCCCCCN1CCN(C2CN(Cc3cn(Cc4ccc(C(F)(F)F)cc4)nn3)S(=O)(=O)C2)CC1 (stereo not given)	none (no result: NR2E3 ag-1, NR2E3 ag-2, MT1-MMP act inh, SKN-1 block)
CCCCOCCCNC(=O)C[C@H]1C[C@@]2(C(=O)OC)C(=C[C@H](COCc3ccccc3)O[C@@H]2C)N(CCC2=CCCCC2)C1=O	none (no result: NR2E3 ag-1, NR2E3 ag-2, MT1-MMP act inh, SKN-1 block)
O=C(NCc1ccccc1)N1CCN(c2ccc(Cl)c(Cl)c2)CC1	NR2E3 ag-2 77 | NR2E3 ag confirm 93 | GAL4-VP16 luc 76
Cc1ccc(NC(=O)Cc2nn(C)c(=O)c3ccccc23)cc1F	none | NR2E3 ag confirm 90 | GAL4-VP16 luc 75
O=C(COC(=O)c1cc([N+](=O)[O-])ccc1N1CCOCC1)Nc1ccc(Cl)cn1	NR2E3 ag-2 78 | NR2E3 ag confirm 82 | GAL4-VP16 luc inactive
CCOC(=O)C1CCCN(S(=O)(=O)c2ccc(S(=O)(=O)N(CC)CC)cc2)C1 (stereo not given)	NR2E3 ag-2 84 | NR2E3 ag confirm 97 | GAL4-VP16 luc 89

Screening results from PubChem.
